# Calls of active or inactive are those of the source. No cut-off for these calls is given here.
# Key:
# Mus musculus [1] = test: (§1) Antiinflammatory activity against LPS-induced sepsis C57BL/6J mouse model assessed as reduction in alveolar exudate at 20 mg/kg, iv administered as single dose for 1 hr prior to LPS challenge and measured after 48 hrs by hematoxylin-eosin staining based inverted microscopy analysis; assay type: functional, organism-based
# Caspase-1 (Mus musculus) [2] = target: T1, Caspase-1 (Mus musculus) (UniProt P29452); test: Inhibition of caspase-1 activity in LPS-primed immortalized mouse […] cells assessed as reduction in nigericin-induced Ac-YVAD-pNA cleavage using Ac-YVAD-pNA as substrate at 5 uM by FAM-FLICA reagent based confocal microscopy; assay type: cell-based; details: J774.A1
# T1 sequence (whole entry): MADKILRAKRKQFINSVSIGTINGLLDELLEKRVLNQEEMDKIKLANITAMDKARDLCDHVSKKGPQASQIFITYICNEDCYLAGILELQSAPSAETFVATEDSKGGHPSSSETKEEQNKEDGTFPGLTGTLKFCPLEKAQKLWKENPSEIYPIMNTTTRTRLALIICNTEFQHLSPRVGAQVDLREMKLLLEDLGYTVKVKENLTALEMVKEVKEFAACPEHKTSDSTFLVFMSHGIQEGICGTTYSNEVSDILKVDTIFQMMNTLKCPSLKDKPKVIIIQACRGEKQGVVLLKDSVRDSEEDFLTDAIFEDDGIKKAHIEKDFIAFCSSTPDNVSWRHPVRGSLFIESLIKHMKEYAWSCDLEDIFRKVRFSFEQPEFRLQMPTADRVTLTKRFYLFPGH
# Outline: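 Nigericin-treated macrophages. Active caspase-1 was detected two ways: in J774A.1 cells stained with the FAM-FLICA probe plus Hoechst, imaged by confocal microscopy and FLICA intensity quantified in ≥20 cells per group; and with the Ac-YVAD-pNA substrate. Mean ± SEM, n ≥ 3.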
# THP-1 = test: Inhibition of pyroptosis in LPS-primed human THP1 assessed as reduction in nigericin-induced pyroptotic-pore formation by propidium iodide uptake assay; assay type: functional, cell-based
# Outline: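 THP-1 cells induced to pyroptosis. Cell death read by LDH release and pore formation by PI uptake. Means ± SE, ≥3 experimental replicates.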
# BMDM [3] = test: Inhibition of pyroptosis cell death in LPS-primed C57BL/6 mouse primary BMDM assessed as reduction in nigericin-induced IL-1beta secretion; assay type: functional, cell-based
# Outline: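 Primary murine macrophages primed with LPS and stimulated with nigericin across a dose range. IL-1β release, LDH release and Alamar blue measured. Means ± SE, ≥3 experimental replicates.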
# Mus musculus [4] = test: as §1, with “epithelial architecture damage” for “exudate”; assay type: functional, organism-based
# [5] = target: T2, Gasdermin-D (Mus musculus) (UniProt Q9D8T2); test: Inhibition of GSDMD cytosol-plasma membrane translocation in LPS-primed C57BL/6 mouse primary BMDM at 5 uM followed by nigericin stimulation by immunofluorescence assay
# T2 sequence (whole entry): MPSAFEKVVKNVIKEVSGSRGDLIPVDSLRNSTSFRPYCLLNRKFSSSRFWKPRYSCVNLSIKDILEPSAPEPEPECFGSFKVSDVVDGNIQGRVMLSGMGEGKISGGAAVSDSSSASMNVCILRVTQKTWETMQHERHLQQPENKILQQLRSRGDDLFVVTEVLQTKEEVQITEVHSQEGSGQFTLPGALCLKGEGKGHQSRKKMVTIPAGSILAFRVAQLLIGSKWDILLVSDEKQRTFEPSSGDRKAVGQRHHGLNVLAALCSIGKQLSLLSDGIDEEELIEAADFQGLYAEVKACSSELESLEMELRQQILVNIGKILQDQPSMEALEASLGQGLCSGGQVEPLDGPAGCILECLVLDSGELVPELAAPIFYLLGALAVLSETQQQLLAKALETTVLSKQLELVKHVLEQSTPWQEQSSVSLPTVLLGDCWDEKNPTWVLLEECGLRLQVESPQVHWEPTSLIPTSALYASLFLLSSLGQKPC
# Outline: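 Macrophages were LPS-primed, then stimulated with nigericin, in immortalized and primary cells. Anti-GSDMD immunofluorescence, with line-intensity histograms of cytosol versus plasma-membrane localization. Mean ± SEM, n ≥ 3 independent experiments.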
# BMDM [6] = test: Inhibition of pyroptosis in LPS-primed C57BL/6 mouse primary BMDM assessed as effect on nigericin-induced cell morphological changes at 5 uM by propidium iodide staining based confocal microscopy; assay type: functional
# Outline: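 Primary BMDM and J774A.1 cells treated with LPS and nigericin. Swelling, bubble formation and propidium iodide uptake visualized by epifluorescence microscopy.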
# J774.A1 [7] = test: Inhibition of pyroptosis in LPS-primed immortalized mouse […] cells followed by subsequent nigericin stimulation by imaging analysis; assay type: functional, cell-based
# Caspase-1 (Mus musculus) [8] = target: T1, Caspase-1 (Mus musculus); test: Inhibition of caspase-1 activity in LPS-primed immortalized mouse […] cells assessed as reduction in nigericin-induced caspase-1 cleavage at 5 uM by Western blot analysis; assay type: cell-based; details: J774.A1
# Outline: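 Western blot of full-length and cleaved caspase-1 and caspase-8 in J774A.1 cells after nigericin, with tubulin as loading control. Bands quantified as bar graphs.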
# Caspase-1 (Homo sapiens) = target: T3, Caspase-1 (Homo sapiens) (UniProt P29466); test: Inhibition of pronase-mediated caspase-1 degradation in HEK293 cell lysate at 5 uM measured after 30 mins by DARTS based Western blot analysis; assay type: cell-free
# T3 sequence (whole entry): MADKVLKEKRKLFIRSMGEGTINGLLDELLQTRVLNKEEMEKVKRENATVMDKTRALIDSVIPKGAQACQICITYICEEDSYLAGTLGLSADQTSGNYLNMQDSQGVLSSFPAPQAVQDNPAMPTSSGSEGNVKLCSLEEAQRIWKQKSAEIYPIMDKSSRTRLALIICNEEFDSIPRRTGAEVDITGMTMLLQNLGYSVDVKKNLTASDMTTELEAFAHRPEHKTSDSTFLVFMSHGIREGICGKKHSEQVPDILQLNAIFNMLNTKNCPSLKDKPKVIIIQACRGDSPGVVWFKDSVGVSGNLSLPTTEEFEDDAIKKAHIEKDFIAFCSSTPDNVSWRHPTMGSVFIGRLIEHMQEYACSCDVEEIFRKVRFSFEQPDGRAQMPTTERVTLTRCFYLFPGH
# Outline: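 DARTS assay: cell lysates pretreated with compound, then digested with different Pronase concentrations. Caspase-1 stability read by immunoblot against a histone H3 control.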
# J774.A1 [9] = test: Inhibition of pyroptosis in LPS-primed immortalized mouse […] cells assessed as reduction in nigericin-induced IL-beta secretion by imaging analysis; assay type: functional
# Danio rerio = organism: Danio rerio; test: Antiinflammatory immunity against LPS-induced sepsis in […]:eGFP zebrafish larva assessed as decrease in macrophage infiltration in intestine at 5 uM measured at 7 dpf by confocal microscopic analysis; assay type: functional, organism-based
# Outline: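 Zebrafish sepsis model using Tg(mpeg1:eGFP) larvae with GFP-labelled macrophages, treated at 5 μM. Intestine imaged by confocal microscopy at 7 days post fertilization, and macrophages counted in the imaged region.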
structure (smiles),measurement,setting,value
CCOC(CN1C(=O)C(NC(=O)Nc2ccc(C)cc2)(C(F)(F)C(=O)Nc2ccc(C)cc2)c2ccccc21)OCC (configuration not stated),Activity,Mus musculus [1],Active
same,inhibition,Caspase-1 (Mus musculus) [2],Active
same,inhibition,THP-1,Active
same,inhibition,BMDM [3],Dose-dependent effect
same,Activity,Mus musculus [4],Active
same,inhibition,[5],Active
same,inhibition,BMDM [6],Active
same,EC50,J774.A1 [7],5.5 µM
same,inhibition,Caspase-1 (Mus musculus) [8],Active
same,inhibition,Caspase-1 (Homo sapiens),Active
same,Activity,J774.A1 [9],92.13 pg/mL
same,Activity,Danio rerio,Active

# Reference: ChEMBL document CHEMBL4619791, “3-Difluoroalkyl Quaternary Oxindoles Inhibit Macrophage Pyroptosis by Blocking Inflammasome Recruitment of Caspase-1” (ACS Med Chem Lett, 2020)
